B1: tRNA (parent)
chain: GUUCCGUUGGCGUAAUGGUAACGCGUCUCCCUCCUAAGGAGAAGACUGCGGGUUCGAGUCCCGUACGGAACG

Variants at the floor of the assay were thinned out.

In this series the parent is B1. Nature of the series: yeast fitness relative to wild type (ratio to wild type); higher = fitter; tRNA-Arg(CCU), competitive growth, 37 C, YPD. In a few lines: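 The tRNA-Arg(CCU) gene variants were made by chemical synthesis with a 3% per-site mutation rate at 69 sites and inserted at the native genomic locus of Saccharomyces cerevisiae. After pooling, the strains were competed in YPD at 37°C for 24 hours in six parallel replicates. Gene amplicons from the start population and each end population were read by 100-nucleotide paired-end sequencing, and Darwinian fitness relative to wild type was taken from genotype frequency changes. Genotypes needed ≥ 100 starting reads, and estimates < 0.5 were set to 0.5.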
Consider C11U U32C A45C, for which the yeast fitness came to 0.885.

As to A21C G67A, the yeast fitness was 0.8.

Regarding U13G U26A A45C A69C, the yeast fitness worked out at 0.577.

On to U16G U59G, for which the yeast fitness was 0.78.

C27U C46U G48A A70C: the yeast fitness stood at 0.669.

Regarding G44A G68A, the yeast fitness came to 0.802.

With A14C U47C, the yeast fitness came out at 0.79.

Regarding C30A C60U C66U, the yeast fitness was at most 0.5.

Consider C4U G52A G63C, for which the yeast fitness amounted to 0.595.

Take C27G C33U: the yeast fitness was 0.592.

U13A C29U A43G U54A U59C C61A: the yeast fitness is at most 0.5.

On to G18C A20C C22U C31U C61U, for which the yeast fitness was at most 0.5.

As to C24G C27G C62A, the yeast fitness was 0.622.

With C4U G44A A69C, the yeast fitness is 0.568.

For the variant C4A G9A C22A C27G U54A, the yeast fitness is at most 0.5.

On to A20U C60G C61U, for which the yeast fitness is at most 0.5.

Take G41C A65C A70U: the yeast fitness was 0.641.

With U16A C24U C33U A36U A40U G56C A57G A69C, the yeast fitness was at most 0.5.

For C46U C55G, the yeast fitness worked out at 0.65.

A15G G25A A37G A70C: the yeast fitness is 0.522.

C5A C11A A42U U53A: the yeast fitness was determined as 0.616.

In the case of U3C G9A U13G U26C, the yeast fitness is at most 0.5.

In the case of G38C U64A G68A, the yeast fitness was at most 0.5.

With A42G G51A C60A, the yeast fitness was at most 0.5.

As for U32G A37U U64C, the yeast fitness is at most 0.5.

G6C A20G C22A C31G: the yeast fitness was at most 0.5.

As for C4U A20U U53C C61U, the yeast fitness amounted to 0.627.

Turning to U26A C33A, the yeast fitness was determined as 0.689.

As for U35A A37U U47A C62U, the yeast fitness was at most 0.5.

As to U2A C62U, the yeast fitness was found to be 0.899.

As for U32C G68A, the yeast fitness was 0.921.

With G10A A15U A36U, the yeast fitness is at most 0.5.

As to C30U A36U C62G G63A, the yeast fitness was determined as 0.542.

C30A A42U: the yeast fitness worked out at 0.753.

In the case of U13C C22U A45C G48C, the yeast fitness was at most 0.5.

Turning to A14U U59A, the yeast fitness came out at 0.583.

Take C4A A15G G17A: the yeast fitness is 0.724.

Consider U8A C34U G67A A69G, for which the yeast fitness stood at 0.568.

With U8A G18A C30A U32A U35A G67A, the yeast fitness was at most 0.5.

In the case of C22U C30U A37G, the yeast fitness stood at 0.526.

Take C4G A20C U26G C33U G44C U59A: the yeast fitness was at most 0.5.

For the variant U2A U32A A37U A43G, the yeast fitness was at most 0.5.

As to G50C C61A, the yeast fitness was 0.544.

Turning to A36U G58A, the yeast fitness is 0.624.

For U2G A40U C49A, the yeast fitness was 0.547.

For C4G A20G G51C, the yeast fitness stood at 0.66.

With C30G G38C, the yeast fitness amounted to 0.741.

Regarding A21G C33U C49A, the yeast fitness is 0.502.

Turning to C4G G10C C27G A37G G39A, the yeast fitness is at most 0.5.

As for C11U C24G A36C A37G A70C, the yeast fitness was at most 0.5.

Turning to C4G U7G A36C, the yeast fitness is at most 0.5.

Regarding U16C A69G A70G, the yeast fitness is 0.745.

Consider U19C C49G G67U, for which the yeast fitness is 0.599.

As for U19C C60A, the yeast fitness came to 0.547.

Take G9C G48C: the yeast fitness was 0.695.

For the variant U7C C31U A57U A69C, the yeast fitness was at most 0.5.

On to G38C C60U G63C A65G, for which the yeast fitness was at most 0.5.

Regarding A15U A57C A65U, the yeast fitness is 0.794.

As for U47C C60G A69C, the yeast fitness was at most 0.5.

For the variant G9A C11G U13G G23C C34U C55U, the yeast fitness is at most 0.5.

Take U8C C46U G51C: the yeast fitness is at most 0.5.

For the variant C4G C33A, the yeast fitness stood at 0.653.

For the variant C5A A40G C62U, the yeast fitness is at most 0.5.

As to C5A A14U G50A A57U A70G, the yeast fitness was at most 0.5.

Take U28A A42C: the yeast fitness stood at 0.797.

As to A14C A21G A37C G50A A57C, the yeast fitness was at most 0.5.

As for C31A U64G A69C, the yeast fitness is at most 0.5.

For the variant U7C G9A U13C A21U G38C C46A, the yeast fitness was at most 0.5.

For C29G C34A, the yeast fitness is 0.585.

For the variant U8C U16C A20C C24G C55A, the yeast fitness was determined as 0.729.

For C4G C31A C61U, the yeast fitness was at most 0.5.

Take U28G C49U A69U: the yeast fitness was found to be 0.804.

For U28C G41C C49G, the yeast fitness is at most 0.5.

As for C11G U16A C22U A45U, the yeast fitness was at most 0.5.

On to C4A G10A G50A, for which the yeast fitness is at most 0.5.

C27G G52A: the yeast fitness is 0.941.

For U19C C27U C33U A40C C55A A65G, the yeast fitness was at most 0.5.

In the case of C31U A43C A69C, the yeast fitness came to 0.902.

For the variant C5U A21C C31G G68C, the yeast fitness was at most 0.5.

As to U7G C11U G12C C33U G58C, the yeast fitness is at most 0.5.

In the case of C11U A37C A42G A43U C62A, the yeast fitness is at most 0.5.

Turning to A15G U47C G68C, the yeast fitness was at most 0.5.

In the case of U7A G23C C31U, the yeast fitness is at most 0.5.

For the variant C33A A57U C66U A69U, the yeast fitness is at most 0.5.

Regarding U26C A45G, the yeast fitness was 0.966.

On to C5A A14G C31U C34U C60G G63A, for which the yeast fitness is at most 0.5.

On to A15C U32A A65C, for which the yeast fitness is at most 0.5.

Consider G10U A42U, for which the yeast fitness was 0.775.

On to G18C C34G A45C C66U, for which the yeast fitness worked out at 0.775.

As for A14C A21C C24U A36U A43U C55U, the yeast fitness is at most 0.5.

Regarding C30U C31U C34A, the yeast fitness came out at 0.601.

C29G U53C U54G: the yeast fitness came to 0.509.

Consider U2C U16A U32A A37U C62A, for which the yeast fitness was at most 0.5.

On to U2A C24G A70U, for which the yeast fitness is at most 0.5.

With C31G C66U, the yeast fitness was 0.867.

Turning to U13G C55A, the yeast fitness is 0.502.

In the case of A21U C22G C66U, the yeast fitness was 0.568.

On to G9U C11G U32G G56A, for which the yeast fitness was at most 0.5.

On to C5G A14U A21G G23A C31U G63C U64A C66G, for which the yeast fitness was at most 0.5.

Take U7C C34U G52C: the yeast fitness was 0.579.

Regarding C4G C5A, the yeast fitness worked out at 0.765.

As for G10A C66U, the yeast fitness stood at 0.635.

For G25A A36C, the yeast fitness worked out at 0.52.

As to C11G U32A A37C G39A A43G U54C C62G, the yeast fitness is at most 0.5.

Take G41C C46G U59C C60U: the yeast fitness was at most 0.5.

Regarding C4G G9C C34A A36G A40C, the yeast fitness is at most 0.5.

For the variant U35G, the yeast fitness came out at 0.676.

With C33A G39A A40U C55U C62U, the yeast fitness is at most 0.5.

Turning to C4U C5G C31G G50C, the yeast fitness is at most 0.5.

G6C C61G G68A: the yeast fitness was at most 0.5.

As for G9U G18A C46A C49G, the yeast fitness is 0.552.

As for U7G U13C C31U, the yeast fitness is 0.903.

In the case of C5A U16A A21G C27G C46U, the yeast fitness is at most 0.5.

Turning to C5A U7G C29G C33U G44C A69C, the yeast fitness is at most 0.5.

Regarding C34A A45C, the yeast fitness was found to be 0.675.

As to C5G U16C A20G A70U, the yeast fitness was at most 0.5.

Consider C30G G48A U53C, for which the yeast fitness was at most 0.5.

Take G25A C29U C31G C55U G67C: the yeast fitness was at most 0.5.

Turning to A15G A57U A65U, the yeast fitness is at most 0.5.

With A15U A40C C49U, the yeast fitness was 0.528.

Take A15G G56A A65C: the yeast fitness stood at 0.619.

As for C30G C34A C49G G50A U64A, the yeast fitness stood at 0.56.

With C24U A36C A43U C61U, the yeast fitness is at most 0.5.

C11U C31G C49U G67A: the yeast fitness was at most 0.5.

A15C U47A G52C: the yeast fitness was determined as 0.539.

As for A40U G44C U53G, the yeast fitness is at most 0.5.

For G6A G12A A20G C22G U26A G48C A65U, the yeast fitness is at most 0.5.

C4G G48A: the yeast fitness came out at 0.876.

Turning to U7C A15G G18C, the yeast fitness is at most 0.5.

With G10A U19A G41C, the yeast fitness was at most 0.5.

Turning to G12A C46G, the yeast fitness is 1.

G6C A65U: the yeast fitness was found to be 0.917.

Turning to U3G A45G A69U, the yeast fitness is 0.763.

Regarding U2C G17C G23C G25C U35A A42U C66U, the yeast fitness was at most 0.5.

G9A C24G A40C: the yeast fitness is at most 0.5.

Turning to C5A A36G G44A U47C A70U, the yeast fitness was at most 0.5.

In the case of C34G A37G C62A, the yeast fitness was at most 0.5.

Consider U8G G67U, for which the yeast fitness was 0.583.

In the case of C4U C11U C30G G68C, the yeast fitness worked out at 0.593.

For G18A U19G C60U A69C, the yeast fitness is at most 0.5.

In the case of C11U U19A A43U U59A G63A, the yeast fitness was at most 0.5.

Consider C34G A40C C46G, for which the yeast fitness was found to be 0.562.

With A57G, the yeast fitness came to 0.998.

For the variant A15U C46A C61G A69G, the yeast fitness is at most 0.5.

C29U C30U C49G: the yeast fitness is 0.731.

On to C24U C34U C66U, for which the yeast fitness was 0.58.

For the variant A14G U19C G68A, the yeast fitness came out at 0.559.

On to A14U G44C G50A, for which the yeast fitness is at most 0.5.

Regarding G9A A15C G58C, the yeast fitness came to 0.581.

In the case of U7A A20C A21G G23A, the yeast fitness stood at 0.65.

Regarding U16C G39C, the yeast fitness was 0.696.

Consider A14G G56U A65U G68C, for which the yeast fitness was at most 0.5.

With C5G C24U C27A G51C G56C, the yeast fitness was at most 0.5.

In the case of U16C G18A U28A C31A U32A A57G G67A, the yeast fitness came out at 0.962.

In the case of G17C C22G C24A C62A C66U, the yeast fitness is at most 0.5.

As to A40C G41C C49A G68C, the yeast fitness was at most 0.5.

With C5A A36G C66U, the yeast fitness is 0.655.

In the case of A15U C29A C34G C62U G68A, the yeast fitness was 0.616.

In the case of C27U C30U A42C C55U A70G, the yeast fitness is at most 0.5.

As to U2A C4U U8G C22G U47A A70C, the yeast fitness is at most 0.5.

As to C4U G9A C61G, the yeast fitness was determined as 0.566.

Consider C11U C27U C31A A42G C49G G51A G68C, for which the yeast fitness is at most 0.5.

Consider C29A A37G C55A, for which the yeast fitness is at most 0.5.

As to U2C U8G C31G A42C C49U G56A C61G, the yeast fitness is at most 0.5.

Turning to A36C U47A G48C U54G A65C, the yeast fitness came to 0.6.

Turning to G56A A69U, the yeast fitness was 1.01.

With U2G C30G C61U G68A, the yeast fitness is 0.531.

Source of the values: the RNAGym collection of RNA variant scans (doi:10.1126/science.aae0568).
